pIC50: −log10 of the molar value. Active and inactive are the calls of the source. The calls are words filed in the database; no cut-off is given here.
What was measured:
MDA-MB-231 [1] = assay: Cell cycle arrest in human MDA-MB-231 cells assessed as accumulation at S phase at 5 uM after 24 hrs by propidium iodide staining-based flow cytometric analysis (reference value: 32.5 to 34.7%); format: functional
MDA-MB-231 [2] = assay: Cell cycle arrest in human MDA-MB-231 cells assessed as accumulation at G2/M phase at 7.5 uM after 24 hrs by propidium iodide staining-based flow cytometric analysis (reference value: 18.2 to 23.1%); format: functional
MDA-MB-231 [3] = assay: Induction of apoptosis in human MDA-MB-231 cells assessed as late apoptotic cells at 2.5 uM after 24 hrs by annexin V-propidium iodide/Alexa Fluor 488 staining-based flow cytometric analysis (reference value: 2.08 to 3.78%); format: functional
Method in brief: (§1)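 MDA-MB-231 cells, about 2 × 10⁵ per well, seeded in triplicate and treated for 24 h in RPMI-1640 with 10% FBS. Stained with Alexa Fluor 488 annexin V and propidium iodide, then read by flow cytometry. AV+/PI+ events were counted as late apoptotic and reported as percentage of cells relative to control. Three independent experiments, mean ± SEM.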

MDA-MB-468 = assay: Cytotoxicity against human MDA-MB-468 cells assessed as growth inhibition after 24 to 72 hrs by MTT assay; format: functional, cell-based
Method in brief: (§2)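 About 5000 cells/well were grown 24 h in RPMI-1640 with 10% FBS, then given fresh medium with compound at various concentrations (from 10 mM DMSO stocks) for 24, 48 and 72 h. MTT (5 mg/mL stock) was added for 2 h and formazan dissolved in DMSO. Absorbance was read at 595 nm and expressed as percent proliferation versus DMSO control.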

MDA-MB-231 [4] = assay: Cell cycle arrest in human MDA-MB-231 cells assessed as accumulation at G0/G1 phase at 5 uM after 24 hrs by propidium iodide staining-based flow cytometric analysis (reference value: 44.3 to 47.1%); format: functional
MDA-MB-231 [5] = assay: Cell cycle arrest in human MDA-MB-231 cells assessed as accumulation at G2/M phase after 24 hrs by propidium iodide staining-based flow cytometric analysis; format: functional
MDA-MB-231 [6] = assay: Cell cycle arrest in human MDA-MB-231 cells assessed as accumulation at S phase at 2.5 uM after 24 hrs by propidium iodide staining-based flow cytometric analysis (reference value: 32.5 to 34.7%); format: functional
4T1 = assay: Antitumor activity against mouse 4T1 cells allografted in Balb/c mouse assessed as tumor growth inhibition at 10 mg/kg, po administered every alternative day for 5 weeks measured twice a week during compound dosing relative to control; format: functional
Method in brief: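 4T1 cells (7 × 10⁵) were injected into the second right mammary fat pad of 8-week-old female Balb/c mice, with a booster of about 5 × 10⁵ cells 4 days later. One week after the booster, dosing began at 10 mg/kg by oral gavage on alternate days for 5 weeks (n = 6). Controls received vehicle. Tumor size and body weight were measured twice weekly.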

MDA-MB-231 [7] = assay: Induction of apoptosis in human MDA-MB-231 cells assessed as early apoptotic cells at 2.5 uM after 24 hrs by annexin V-propidium iodide/Alexa Fluor 488 staining-based flow cytometric analysis (reference value: 4.05 to 4.68%); format: functional
MCF7 = assay: Cytotoxicity against human MCF7 cells assessed as growth inhibition after 24 to 72 hrs by MTT assay; format: functional, cell-based; method in brief: as §2
MDA-MB-231 [8] = assay: Cell cycle arrest in human MDA-MB-231 cells assessed as accumulation at G2/M phase at 2.5 uM after 24 hrs by propidium iodide staining-based flow cytometric analysis (reference value: 18.2 to 23.1%); format: functional
MDA-MB-231 [9] = assay: Cell cycle arrest in human MDA-MB-231 cells assessed as accumulation at G0/G1 phase at 7.5 uM after 24 hrs by propidium iodide staining-based flow cytometric analysis (reference value: 44.3 to 47.1%); format: functional
[10] = Cytotoxicity against human H1299 cells assessed as growth inhibition after 24 to 72 hrs by MTT assay; format: functional, cell-based; settings: NCI-H1299; method in brief: as §2
MDA-MB-231 [11] = assay: Induction of apoptosis in human MDA-MB-231 cells assessed as early apoptotic cells at 7.5 uM after 24 hrs by annexin V-propidium iodide/Alexa Fluor 488 staining-based flow cytometric analysis (reference value: 4.05 to 4.68%); format: functional
MDA-MB-231 [12] = assay: Induction of apoptosis in human MDA-MB-231 cells assessed as late apoptotic cells at 7.5 uM after 24 hrs by annexin V-propidium iodide/Alexa Fluor 488 staining-based flow cytometric analysis (reference value: 2.08 to 3.78%); format: functional; method in brief: as §1
MDA-MB-231 [13] = assay: Antimigratory activity against human MDA-MB-231 cells at >= 2.5 uM after 48 hrs by transwell assay
Mus musculus = assay: Toxicity in Balb/c mouse allografted with mouse 4T1 cells assessed as reduction in body weight at 10 mg/kg, po administered every alternative day for 5 weeks measured twice a week during compound dosing; format: organism-based; set-up: dose 10 mg/kg, route oral; settings: in vivo, 840 h
Method in brief: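 Female Balb/c mice, 8 weeks old, given 7 × 10⁵ 4T1 cells into the second right mammary fat pad, plus a booster of about 5 × 10⁵ cells after 4 days. One week later, 10 mg/kg by oral gavage on alternate days for 5 weeks, n = 6. Vehicle-dosed controls. Body weight and tumour size measured twice weekly.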

MDA-MB-231 [14] = assay: Induction of apoptosis in human MDA-MB-231 cells assessed as depolarization of mitochondrial membrane potential after 24 hrs by JC-1 staining-based flow cytometric analysis; format: functional, cell-based
Method in brief: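 Cells were seeded in 60 mm dishes, grown 24 h, then treated with compound for 24 h. Cells were stained with JC-1 and analysed by flow cytometry. Depolarization was read as green-only cells and as a fall in red/green fluorescence ratio, normalized to control. Three independent experiments, mean ± SEM.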

MDA-MB-231 [15] = assay: Cell cycle arrest in human MDA-MB-231 cells assessed as accumulation at G2/M phase at 5 uM after 24 hrs by propidium iodide staining-based flow cytometric analysis (reference value: 18.2 to 23.1%); format: functional
MDA-MB-231 [16] = assay: Induction of apoptosis in human MDA-MB-231 cells assessed as late apoptotic cells at 5 uM after 24 hrs by annexin V-propidium iodide/Alexa Fluor 488 staining-based flow cytometric analysis (reference value: 2.08 to 3.78%); format: functional; method in brief: as §1
MDA-MB-231 [17] = assay: Induction of apoptosis in human MDA-MB-231 cells assessed as early apoptotic cells at 5 uM after 24 hrs by annexin V-propidium iodide/Alexa Fluor 488 staining-based flow cytometric analysis (reference value: 4.05 to 4.68%); format: functional
MDA-MB-231 [18] = assay: Cytotoxicity against human MDA-MB-231 cells assessed as growth inhibition after 24 to 72 hrs by MTT assay; format: functional, cell-based; method in brief: as §2
MDA-MB-231 [19] = assay: Cell cycle arrest in human MDA-MB-231 cells assessed as accumulation at S phase at 7.5 uM after 24 hrs by propidium iodide staining-based flow cytometric analysis (reference value: 32.5 to 34.7%); format: functional
MDA-MB-231 [20] = assay: Induction of apoptosis in human MDA-MB-231 cells assessed as late apoptotic cells at 10 uM after 24 hrs by annexin V-propidium iodide/Alexa Fluor 488 staining-based flow cytometric analysis (reference value: 2.08 to 3.78%); format: functional; method in brief: as §1
MDA-MB-231 [21] = assay: Induction of apoptosis in human MDA-MB-231 cells after 24 hrs by annexin V-propidium iodide/Alexa Fluor 488 staining-based flow cytometric analysis; format: functional, cell-based

Row | Compound | Activity (MDA-MB-231 [1]) [%] | Activity (MDA-MB-231 [2]) [%] | Activity (MDA-MB-231 [3]) [%] | pIC50 (MDA-MB-468) | Activity (MDA-MB-231 [4]) [%] | Activity (MDA-MB-231 [5]) | Activity (MDA-MB-231 [6]) [%] | Activity (MDA-MB-231 [7]) [%] | pIC50 (MCF7) | Activity (MDA-MB-231 [8]) [%] | Activity (MDA-MB-231 [9]) [%] | pIC50 [10] | Activity (MDA-MB-231 [11]) [%] | Activity (MDA-MB-231 [12]) [%] | Activity (MDA-MB-231 [13]) | Activity (Mus musculus) | Activity (MDA-MB-231 [14]) | Activity (MDA-MB-231 [15]) [%] | Activity (MDA-MB-231 [16]) [%] | Activity (MDA-MB-231 [17]) [%] | other results
1 | COC(=O)c1cc2c3ccccc3[nH]c2c2cn(-c3ccc(C)cc3Br)c[n+]12.[Cl-] | 17.9 | 32.5 | 3.49 | 5.24 | 47.3 | Dose-dependent effect | 19.5 | 5.42 | 5.16 | 23.6 | 43 | 5.11 | 24.22 | 16.58 | Active | Non-toxic | Dose-dependent effect | 34.7 | 4.06 | 6.93 | TGI (4T1): inactive; pIC50 (MDA-MB-231 [18]): 5.14; Activity (MDA-MB-231 [19]): 24.4%; Activity (MDA-MB-231 [20]): 25.32%; Activity (MDA-MB-231 [21]): Dose-dependent effect
2 | COC(=O)c1cc2c3ccccc3[nH]c2c2cn(-c3ccc(C(F)(F)F)cc3)c[n+]12.[Cl-] | 19 | 38.2 | 2.87 | 4.95 | 45.3 | Dose-dependent effect | 26.7 | 4.4 | 4.85 | 22.8 | 34.1 | 5.35 | 9.28 | 9.02 | Active | Non-toxic | Dose-dependent effect | 35.5 | 2.31 | 5.23 | inhibition in vivo at 10 mg/kg (4T1; 4T1, 840 h, read-out: TGI): 20%; pIC50 (MDA-MB-231 [18]): 5.10; Activity (MDA-MB-231 [19]): 27.6%; Activity (MDA-MB-231 [20]): 14.31%; Activity (MDA-MB-231 [21]): Dose-dependent effect
3 | COC(=O)c1cc2c3ccccc3[nH]c2c2cn(-c3ccc(F)cc3Cl)c[n+]12.[Cl-] | 21.8 | 40.6 | 1.16 | 5.23 | 46.6 | Dose-dependent effect | 29.8 | 2.21 | 5.17 | 23.4 | 31.1 | 5.29 | 12.14 | 7.04 | Active | Non-toxic | Dose-dependent effect | 33.9 | 3.26 | 4.72 | TGI (4T1): inactive; pIC50 (MDA-MB-231 [18]): 5.35; Activity (MDA-MB-231 [19]): 28.22%; Activity (MDA-MB-231 [20]): 11.92%; Activity (MDA-MB-231 [21]): Dose-dependent effect

From ChEMBL document CHEMBL3425411, “Synthesis of β-Carboline-Based N-Heterocyclic Carbenes and Their Antiproliferative and Antimetastatic Activities against Human Breast Cancer Cells” (J Med Chem, 2015)
